M1 antagonist: antagonists of rat M1 muscarinic receptor; hit rate 3.4% among 64,000; CHO-M1 cells, Fluo-4 calcium, ACh EC80 antagonist mode; active compounds read low; B-score at 10 µM;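 active = calcium fluorescence response, raw or row-and-column corrected B-score, differing from the plate sample mean either way at a set confidence level, mostly lower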
RORA act: activators of orphan receptor RORA, primary screen, cell-based, luminescence; Nuclear receptor ROR-alpha (Homo sapiens), P35398; CHO-K1 Gal4-RORA LBD luciferase reporter; percent increase over mock-subtracted basal signal; activation, % at 10 µM; hit rate 1.5% among 65,000;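 active = activation above the mean of all tested compounds plus 3 SD, cut at about 49% in these data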;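 also: 0% = DMSO-treated RORA cells and 100% = added signal equal to DMSO minus mock-transfected cells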
Target sequence (P35398 whole entry, looked up, the tested form may be a part): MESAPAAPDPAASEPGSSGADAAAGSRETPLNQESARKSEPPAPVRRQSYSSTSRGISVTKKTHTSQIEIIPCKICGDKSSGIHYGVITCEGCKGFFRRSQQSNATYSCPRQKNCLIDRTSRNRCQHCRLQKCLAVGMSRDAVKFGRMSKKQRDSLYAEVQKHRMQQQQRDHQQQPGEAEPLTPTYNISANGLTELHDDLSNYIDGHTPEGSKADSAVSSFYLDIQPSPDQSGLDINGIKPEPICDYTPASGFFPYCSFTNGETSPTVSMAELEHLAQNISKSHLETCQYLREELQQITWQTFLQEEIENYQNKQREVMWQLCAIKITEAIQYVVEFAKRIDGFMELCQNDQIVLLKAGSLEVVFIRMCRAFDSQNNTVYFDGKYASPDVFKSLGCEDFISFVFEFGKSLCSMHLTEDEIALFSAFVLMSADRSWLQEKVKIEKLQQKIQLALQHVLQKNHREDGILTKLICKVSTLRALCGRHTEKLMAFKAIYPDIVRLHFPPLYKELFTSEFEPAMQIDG
M1 ag: M1 muscarinic receptor agonists, primary screen, CHO-M1 cells, Fluo-4 calcium, agonist mode. B-score at 10 µM. hit rate 3% among 64,000. Fluo-4 calcium fluorescence; active compounds read high. AID 626, 2007;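 active = fluorescence rise, raw or as B-score row- and column-corrected plate score, outside the 99.7% band of its plate's samples, either direction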
SF1 activator: activators of human SF-1, primary screen, cell-based, CHO-K1, Gal4-SF-1 LBD, luciferase luminescence. CHO-K1 Gal4-SF-1 LBD luciferase reporter; % increase over DMSO SF-1-specific signal. activation, % at 10 µM. hit rate 1.9% among 65,000. AID 522, 2006;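 active = activation above the mean activation of all tested compounds plus 3 SD, cut at about 50% in these data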
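Assay system: CHO-K1 cells co-transfected with Gal4 DBD–human SF-1 LBD, 5xGal4 luciferase reporter; doses: 10 µM only; incubation: 20 h compound exposure at 37 °C after 1 h cell settling; signal: luciferase light emission; evaluation: percent activation versus DMSO; repeats: one test per compound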
Htt clearance: clearance of mutant huntingtin inclusions, primary screen, imaging, HeLa Exon1htt(103Q)mCFP, confocal imaging. aggregate imaging; zero = plate's median compound well. hit rate 0.42% among 47,000. AID 853, 2007. inhibition, % at 1.5 µM;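 active = inhibition of aggregate fluorescence above about 70%, also judged a hit by eye on the cell image, limit read from the data, passing the limit was not always enough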;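 also: cells exposed to compound for three days before fixation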
D1 mod: D1 CRE-luciferase signal change, two-sided – cell-based, HEK293 D1, dopamine EC30, D1 allosteric modulator project, primary screen | B-score at 10 µM | hit rate 5.9% among 58,000 | AID 641, 2007 | dopamine EC30 potentiation; actives deviate in either direction;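 active = luminescence count or its row- and column-corrected plate score outside the 99.7% band of the plate's sample wells, on either side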
M1 antag conf: rat M1 muscarinic receptor antagonists, confirmation, CHO cells, Fluo-4 calcium, duplicate. shares compounds with M1 antagonist. ACh EC80 antagonism; active compounds read low. calcium response (max-min fluorescence) at 10 µM. hit rate 43% among 1,700. AID 677, 2007;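 active = calcium response below the same-plate mean of wells given acetylcholine alone at its 80%-effect dose, minus 3 SD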;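 also: raw fluorescence intensity difference in arbitrary instrument units and not normalized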
mGluR4 antag: human mGluR4 response to M1 antagonist hits, M1 allosteric modulator project, cell-based, antagonist mode, secondary assay 1 | hit rate 0.9% among 1,700 | CHO-mGluR4 calcium flux, Fluo-4 fluorescence, glutamate EC80; active compounds read low | fluorescence response (max-min) at 10 µM | shares compounds with M1 antagonist;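 active = fluorescence response below the plate's average for near-maximal glutamate wells, less 3 SD of those wells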;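 also: raw unnormalized fluorescence span taken in the window right after glutamate addition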
Starred values were filed as active, the others as inactive. A selection: hits, their analogues and other compounds. The true share with any hit is near 11%.

What do the screens show for `CC1=C(C(=O)N(C)C)C(c2cccc(Cl)c2)NC(=O)N1` (configuration not stated)?
M1 antagonist: 0.54; RORA act: -2; M1 ag: 0.91; SF1 activator: 5; D1 mod: 0.00065

Results for O=C(c1ccc(Br)o1)N1CCN(c2ccc3nnc(-c4ccccc4)n3n2)CC1 ?
M1 antagonist: -6.4*; RORA act: -8; M1 ag: 0.91; SF1 activator: -20; D1 mod: 2.3; M1 antag conf: 264*; mGluR4 antag: 225

How did O=S(=O)(c1ccc(Cl)cc1)N1CCC(N2CCCCCC2)CC1 do in these assays?
M1 antagonist: -4.6*; RORA act: -9; M1 ag: 0.52; SF1 activator: -3; M1 antag conf: 545; mGluR4 antag: 259

How did COCc1nnc(NS(=O)(=O)c2ccc(Br)cc2)s1 do in these assays?
M1 antagonist: -0.0023; RORA act: -5; M1 ag: 0.069; SF1 activator: 4; D1 mod: -1.3

How did O=C(c1ccc(Cl)s1)N1CCN(c2ccccc2)CC1 do in these assays?
M1 antagonist: -0.11; RORA act: -3; M1 ag: 0.023; SF1 activator: -7; D1 mod: -0.29

What do the screens show for `O=c1cc(NCc2ccco2)c2ccccc2o1`?
M1 antagonist: -0.2; RORA act: -13; M1 ag: 0.41; SF1 activator: 1; Htt clearance: 58; D1 mod: 0.57

What do the screens show for `O=C(Oc1ccc(-c2nnco2)cc1)N(c1ccccc1)c1ccccc1`?
M1 antagonist: -1.6*; RORA act: 2; M1 ag: 0.049; SF1 activator: 0; Htt clearance: -15; D1 mod: 1.3; M1 antag conf: 502*; mGluR4 antag: 269

What do the screens show for `Cc1c(Cl)c(C(F)(F)F)nn1CC(=O)N1CCSCC1`?
M1 antagonist: 0.038; RORA act: -6; M1 ag: -1.1; SF1 activator: 2; Htt clearance: -20

What do the screens show for `Cc1c(C(=O)N(C)Cc2ccccc2)oc2ccc(S(=O)(=O)N3CCCC3)cc12`?
M1 antagonist: -2.3*; RORA act: 3; M1 ag: 2.5; SF1 activator: 7; Htt clearance: -10; M1 antag conf: 590; mGluR4 antag: 249

Results for Cc1nc2ccccc2n1-c1ccccc1 ?
M1 antagonist: -1.1; RORA act: -14; M1 ag: 0.38; SF1 activator: -7; D1 mod: 0.11

What do the screens show for `Cc1ccc(-n2ncc(C#N)c2/N=C/N2CCN(C)CC2)cc1`?
M1 antagonist: -0.17; RORA act: 16; M1 ag: 0.058; SF1 activator: -8; Htt clearance: 24; D1 mod: 0.00058

What do the screens show for `COc1ccccc1C(=O)C1Nc2ccccc2-c2nnc(SC)nc2O1` (configuration not stated)?
M1 antagonist: 0.2; RORA act: -1; M1 ag: -0.7; SF1 activator: 5; Htt clearance: -3; D1 mod: 0.037

How did O=C(Nc1nnc(SCc2ccc(Cl)cc2)s1)c1ccco1 do in these assays?
M1 antagonist: 1.3; RORA act: -11; M1 ag: -0.72; SF1 activator: 13; Htt clearance: -15; D1 mod: -0.21

What do the screens show for `O=C(NCc1cccs1)C1CCN(S(=O)(=O)c2cccc3cccnc23)CC1`?
M1 antagonist: -0.53; RORA act: -4; M1 ag: -0.94; SF1 activator: 25; D1 mod: 1.5

How did Cc1ccc(C)n1-n1c(C)nc2scc(-c3cccs3)c2c1=O do in these assays?
M1 antagonist: -0.72; RORA act: -21; M1 ag: -0.075; SF1 activator: -12; D1 mod: 1.9

What do the screens show for `CCC(Sc1ncnc2c1nnn2-c1ccc(F)cc1)C(=O)OC` (configuration not stated)?
M1 antagonist: -2.8*; RORA act: -4; M1 ag: -0.13; SF1 activator: 19; D1 mod: 3; M1 antag conf: 640; mGluR4 antag: 243

How did CCC(O)(CCN1CCCCC1)c1ccccc1 (configuration not stated) do in these assays?
M1 antagonist: -11*; RORA act: 7; M1 ag: 0.35; SF1 activator: -12; Htt clearance: -18; D1 mod: -0.33; M1 antag conf: 111*; mGluR4 antag: 213

What do the screens show for `CN1CCN(CC(=O)N2c3ccccc3C(=O)Nc3cccnc32)CC1`?
RORA act: -27; SF1 activator: -11; D1 mod: 1.7; mGluR4 antag: 209

What do the screens show for `CCCCn1c(=O)n(Cc2cccc(F)c2)c(=O)c2c1ncn2Cc1ccco1`?
M1 antagonist: -1.5*; RORA act: -4; M1 ag: 0.33; SF1 activator: 2; D1 mod: 2.9; M1 antag conf: 515; mGluR4 antag: 213

How did CN(C)c1nc2c(c(=O)[nH]c(=O)n2C)n1Cc1ccccc1Br do in these assays?
M1 antagonist: -2.9*; RORA act: 8; M1 ag: 0.18; SF1 activator: -1; D1 mod: -0.61; M1 antag conf: 678; mGluR4 antag: 242

Results for CCc1ccc(S(=O)(=O)NCCc2cn3ccsc3n2)s1 ?
M1 antagonist: -0.42; RORA act: -10; M1 ag: -0.79; SF1 activator: -1; Htt clearance: 14; D1 mod: -0.17

How did CCc1ccc(C(=O)N2CCN(c3ccc(F)cc3)CC2)s1 do in these assays?
M1 antagonist: -6.5*; RORA act: 12; M1 ag: -1.4; SF1 activator: 6; D1 mod: -0.74; M1 antag conf: 507*; mGluR4 antag: 229

How did CCOC(=O)CSc1cc(=O)n(CC)c2ccccc12 do in these assays?
Htt clearance: -4

Results for COc1ccc(S(=O)(=O)Cc2ccccc2)cc1N ?
M1 antagonist: -1.4; RORA act: 30; M1 ag: 0.93; SF1 activator: 18; D1 mod: 0.012

What do the screens show for `CC(=O)C(Sc1nn(C)c(=S)s1)C(=O)Nc1ccccc1` (configuration not stated)?
M1 antagonist: 0.4; RORA act: 5; M1 ag: -2.9; SF1 activator: 5; Htt clearance: 0; D1 mod: -0.45

From PubChem
